This is an account of results in ChEMBL document CHEMBL1799918, “Growth inhibitory activities of oxyprenylated and non-prenylated naturally occurring phenylpropanoids in cancer cell lines” (Bioorg Med Chem Lett, 2011).

One test deals with LoVo. The test can be described thus: Cytotoxicity against human LoVo cells after 72 hrs by MTT assay. In kind it is functional, cell-based. In short, it runs like this: (§1)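 MTT colorimetric assay on human cancer cell lines; IC50 growth inhibitory concentration determined in vitro for each compound.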
The next test relates to A549. The test can be described thus: Cytotoxicity against human A549 cells after 72 hrs by MTT assay. Conditions: A549, 72 h. The test is classed as functional, cell-based. In short, it runs like this: as §1
Test [1] can be described thus: Cytostatic activity against human U373 cells assessed as growth inhibition at MTT assay-related IC50 by quantitative video microscopy relative to control. The test is classed as functional, U-373MG ATCC.
Another test has as its system SK-MEL-28. As to the kind of experiment: Cytotoxicity against human SK-MEL-28 cells after 72 hrs by MTT assay. The test is classed as functional, cell-based. Conditions: SK-MEL-28, 72 h. In a few lines: as §1
(In general: Tetrazolium assays rely on reduction of a dye to a coloured formazan, in cell work by metabolically active cells.)

Test [2] in a line: Cytotoxicity against human OE21 cells after 72 hrs by MTT assay. The test is classed as functional, cell-based. To be noted: OE21, 72 h. In a few lines:
as §1

For a further test, the system named is PC-3. As to the kind of experiment: Cytotoxicity against human PC3 cells after 72 hrs by MTT assay. To be noted: PC-3, 72 h. In kind it is functional, cell-based. In a few lines:
as §1

The nature of test [3]: Cytotoxicity against human U373 cells after 72 hrs by MTT assay. In kind it is functional, cell-based, U-373MG ATCC. Conditions: U373 MG. In short, it runs like this:
as §1

The nature of test [4]: Induction of human U373 cell death assessed as morphological changes at MTT assay-related IC50 after 72 hrs by quantitative video microscopy. The test is classed as functional, U-373MG ATCC.
A short description of test [5]: Cytotoxicity against human U373 cells assessed as growth inhibition at MTT assay-related IC50 by quantitative video microscopy relative to control. In kind it is functional, U-373MG ATCC.

In general, IC50 refers to the concentration needed to halve the response being measured. Low readings indicate inhibition by little substance, high ones a need for much substance. For the compound `COc1cc(/C=C/C=O)cc(OC)c1O`, the IC50 in the test with LoVo was 33 µM; in the test on A549, over 100 µM; with SK-MEL-28, 66 µM; in [2], 39 µM; with PC-3, 63 µM; in [3] it was 56 µM. Besides, the “growth inhibition (GI)” value in [1] amounted to 50%. Also, in test [4], the Activity is listed as 2%.

With `COc1cc(/C=C/C=O)ccc1O` [CONIFERYL ALDEHYDE], the IC50 was 23 µM with LoVo; 59 µM in the test with A549; 33 µM with SK-MEL-28; 29 µM in test [2]; 35 µM in the test on PC-3; 28 µM in [3]. Moreover, the “growth inhibition (GI)” value in test [1] was found to be 50%. Also, the Activity in test [4] is given as 13%.

For the compound `O=C(/C=C/c1ccc(O)cc1)c1ccc(O)cc1O` [ISOLIQUIRITIGENIN], the IC50 in the test on LoVo was found to be 57 µM; with A549, 85 µM; in the test with SK-MEL-28 it was 75 µM; in test [2], 48 µM; in the test with PC-3, 99 µM; in test [3], 68 µM. Further, in test [1], the “growth inhibition (GI)” value stood at 60%. Besides, in [4], the Activity is recorded as 7%.

In the case of `COc1c(OCC=C(C)C)ccc2ccc(=O)oc12` [LACINARTIN], the IC50 in the test on LoVo was 40 µM; with A549, 95 µM; with SK-MEL-28, over 100 µM; in [2], over 100 µM; in the test on PC-3, 46 µM; in test [3], 70 µM. The “growth inhibition (GI)” value in [5] is 80%. Further, in [4], the Activity is recorded as 37%.

Turning to `CC(C)=CCOc1cc(O)c2c(c1)C(=O)c1cc(C)cc(O)c1C2=O` [MADAGASCIN], the IC50 in the test on LoVo is 8 µM; with A549 it was 20 µM; in the test on SK-MEL-28, 7 µM; in test [2], 10 µM; in the test on PC-3, 6 µM; in test [3] it was 5 µM. The “growth inhibition (GI)” value in [5] is reported as 80%. In addition, the Activity in test [4] was found to be 95%.

For `COc1cc(/C=C/C=O)cc(OC)c1OC/C=C(\C)CCC=C(C)C` [NELUMAL A], the IC50 in the test with LoVo came to 23 µM; with A549 it was 71 µM; in the test on SK-MEL-28, 26 µM; in test [2] it was 27 µM; in the test on PC-3, 39 µM; in test [3] it was 8 µM. For the same compound, the “growth inhibition (GI)” value in test [5] amounted to 80%. The Activity in test [4] was 100%.

Consider `COc1cc(/C=C/CO)cc(OC)c1OC/C=C(\C)CCC=C(C)C` [NELUMOL A], for which the IC50 in the test on LoVo came to 38 µM; in the test with A549, 76 µM; in the test with SK-MEL-28 it was 72 µM; in test [2] it was 39 µM; with PC-3 it was 40 µM; in [3], 42 µM. Moreover, in test [5], the “growth inhibition (GI)” value is recorded as 80%. In test [4], the Activity worked out at 17%.

For the compound `CC(C)=CCC/C(C)=C/CC/C(C)=C/COc1ccc2ccc(=O)oc2c1` [UMBELLIPRENIN], the IC50 came to 50 µM in the test with LoVo; 71 µM with A549; 66 µM in the test with SK-MEL-28; 30 µM in test [2]; 75 µM in the test on PC-3; 72 µM in test [3]. For the same compound, in test [5], the “growth inhibition (GI)” value stood at 90%. Also, the Activity in [4] amounted to 40%.
